Bioassay records as filed in PubChem BioAssay.
IMP-1 inhibitor: inhibitors of Pseudomonas aeruginosa IMP-1 metallo-beta-lactamase; inhibition, % at 5.6 µM; AID 1556; hit rate 0.45% among 290,000; purified IMP-1, nitrocefin hydrolysis, epi-absorbance fluorescence;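 active = inhibition above the mean plus 3 SD of all compounds in the same screening run, cut at about 4.5% in these data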
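Test system: recombinant IMP-1 enzyme, purified / Medium: HEPES buffer pH 7.1 with ZnSO4 and Brij 35 / Doses: single dose, 5.6 µM / Times: 25 °C, 15 min preincubation, 25 min reaction / Detection: Epi-absorbance via hydrolysed-nitrocefin quenching of white-plate fluorescence, 480/530 nm, EDTA stop / Evaluation: percent inhibition from optical density relative to buffer-blank wells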
SUMO HTRF inh: blocks human SUMOylation mediated by UBC9; HTRF SUMOylation assay, SAE1/SAE2 + UBC9, in vitro; hit rate 0.36% among 290,000; inhibition, % at 35 µM; P63279; AID 2006; in the data active = inhibition above about 50%, passing the limit was not always enough
Target sequence (P63279 whole entry, looked up): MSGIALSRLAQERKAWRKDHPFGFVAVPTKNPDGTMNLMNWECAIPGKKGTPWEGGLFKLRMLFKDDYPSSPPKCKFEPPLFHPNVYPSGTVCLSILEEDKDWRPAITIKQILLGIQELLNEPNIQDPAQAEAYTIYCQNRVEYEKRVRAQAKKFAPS
FID counter: fluorescent intercalator displacement, NS3 helicase counter-screen. inhibition, % at 7.9 µM. hit rate 0.17% among 290,000. DNA fluorescent intercalator displacement, fluorescence; in the data active = inhibition above about 37%;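 note: higher means more ethidium bromide displaced from hairpin DNA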
Mot1-301 SUMO: SUMOylation pathway inhibition by Mot1-301 growth rescue; S. cerevisiae Mot1-301 growth rescue, ATP luminescence, 38.5C; percent above DMSO median, 100 means doubled; growth rescue, % at 18.8 µM; hit rate 1% among 320,000; AID 2716;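 active = every valid replicate shows activation above 250% relative to neutral control wells; inactive = the rest, any valid replicate at or below 250%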
NALP1 inh: NALP1 inhibition; S. cerevisiae NALP1/ASC/caspase-1 growth, X-gal OD620, 72 h; inhibition, % at 10 µM; hit rate 0.61% among 280,000; in the data active = inhibition mostly above about 24%, no sharp cut-off; inactive = mostly below about 32%
VIM-2 inhibitor: blocks Pseudomonas aeruginosa VIM-2 metallo-beta-lactamase | purified VIM-2, nitrocefin hydrolysis, epi-absorbance fluorescence | inhibition, % at 5.6 µM | hit rate 0.89% among 290,000;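 active = inhibition above the mean of all tested compounds plus 3 SD, cutoff set per screening run, cut at about 7.5% in these data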;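 note: red hydrolysis product quenches plate fluorescence so inhibitors raise well fluorescence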
Hits are given with their value; - = inactive; . = no result given. Rows were chosen to be rich in hits. Some 2.9% of all compounds tested hit in one or more screens of this group.

SMILES	IMP-1 inhibitor	SUMO HTRF inh	FID counter	Mot1-301 SUMO	NALP1 inh	VIM-2 inhibitor
CC[C@@H]1C=C(C(=O)O)[C@H](c2ccc(OC)c(OC)c2)N1S(=O)(=O)c1ccc(C)cc1	.	.	.	-	.	.
CCCCN1Cc2c(nc3cc(-c4ccco4)[nH]n3c2=O)C1=O	-	92	-	-	-	-
Cc1cc(C)n(-c2cc(-c3ccccc3)nc(C)n2)n1	-	-	-	336	-	-
Clc1cc(Br)ccc1OCCn1ccnc1	-	-	-	-	-	-
O=C(O)C1Sc2[nH]c(=O)sc2C2c3cc(Br)ccc3OC(=O)C12 (stereo not drawn)	5.5	-	-	-	.	-
CC(C)(C)c1cc(C(=O)O)c(CN2CCCCC2)o1	-	-	-	-	38	-
CCCN1Cc2cccc(C(=O)Nc3ccc(CN4CCCC4)cc3)c2C1=O	-	-	-	-	-	12
COc1cccc2oc(-c3ccco3)cc(=O)c12	-	-	-	-	-	-
O=C(N/N=C/c1ccc(-c2ccc(Cl)c(C(=O)O)c2)o1)c1cc2c(ccc3ccccc32)o1	-	51	-	-	.	-
COc1ccc(OCCCN(C)Cc2ccccc2)cc1	-	-	-	-	38	-
CCc1cc2c(=O)c(Oc3ccccc3F)c(C)oc2c(CN(C)C)c1O	-	64	-	-	-	-
Cc1sc2nc(CSC(C)C(=O)N3CCOCC3)[nH]c(=O)c2c1C (stereo not drawn)	-	-	-	-	-	-
COc1ccccc1-c1noc(CCCC(=O)Nc2ccc(C(N)=O)cc2)n1	-	-	-	-	.	-
CCN(CC)S(=O)(=O)c1cccc(C(=O)N/N=C/c2ccc(O)c(O)c2O)c1	-	50	-	-	-	-
CN(Cc1ccc(F)cc1)C(=O)CNC(=O)C1CCCCC1	-	-	-	-	-	-
NC(=O)C1CCN(Cc2nc3cc(Cl)ccc3c(=O)[nH]2)CC1	-	-	-	-	-	-
Clc1ccc(OCCOCCN2CCc3ccccc3C2)c(Cl)c1	-	-	-	-	56	-
COCCn1c(SCC(=O)Nc2sccc2C(N)=O)nnc1-c1ccncc1	-	-	-	-	-	-
O=C(/C=C/c1ccccc1Cl)c1ccccc(=O)c1O	11	-	-	-	-	-
CC[N+](CC)(CC(=O)Nc1c(C)cccc1C)Cc1ccccc1	.	.	.	-	.	.
O=c1cc(CSc2nnnn2-c2ccccc2)nc(Nc2ccc(F)cc2)[nH]1	-	.	-	-	-	10.0
O=C(Cn1c2ccccc2c(=O)c2cc([N+](=O)[O-])ccc21)Nc1ccccc1Cl	-	51	-	-	-	-
COc1ccc(Cl)cc1NC(=O)CN(C)CC(=O)Nc1c(C)n(C)n(-c2ccccc2)c1=O	.	.	.	281	.	.
Cc1ccc(NC(=O)COC(=O)C2CC(=O)N(Cc3ccccc3)C2)cc1F (stereo not drawn)	-	-	-	-	-	-
COc1ccc(NC(=O)c2ccc(S(=O)(=O)N3CCCC3)cc2)cc1OC	.	.	.	-	.	.
SMILES	IMP-1 inhibitor	SUMO HTRF inh	FID counter	Mot1-301 SUMO	NALP1 inh	VIM-2 inhibitor
CCOc1ccc(NC(=O)/C=C/c2ccccc2)c([N+](=O)[O-])c1	4.8	-	-	-	-	-
Cc1nc(N(C)C)c2sc(=S)n(C)c2n1	-	-	-	-	-	7.9
C#CCOCCOCCOCCNc1nc(N2CCN(C(=O)C([C@@H](C)CC)n3cc(C(N)COC(=O)C(F)(F)F)nn3)CC2)nc(N2CCN(C(=O)[C@H](CCCCN)n3cc(C(N)[C@H](C)CC)nn3)CC2)n1 (stereo partly drawn)	.	.	.	-	.	.
CNC(=O)CSc1nnc(-c2cnccn2)n1C	-	-	-	-	26	-
Cc1cc(N2CCN(c3nc4ccccc4s3)CC2)n2ncnc2n1	-	-	-	-	-	8.2
CN1CCN(C2=Nc3cc(Cl)ccc3Nc3ccccc32)CC1	-	-	-	-	-	-
COc1cccc(CNCCc2c[nH]c3ccccc23)c1OCc1ccccc1	-	-	52	-	-	-
CCOC(=O)C1CCN(c2nc(N)c3c(N)nc(SCC(=O)O)cc3c2C#N)CC1	-	100	-	.	-	-
COCCN1C(=O)c2cc(C(=O)Nc3ccc(OC)c(OC)c3)ccc2C1Nc1ccc(OC)c(OC)c1 (stereo not drawn)	-	-	-	-	-	-
c1ccc2cc(OCCCn3ccnc3)ccc2c1	-	-	-	-	-	-
Cc1cc(C)nc(NS(=O)(=O)c2ccc(CC(C)C)cc2)c1	-	-	-	-	.	-
CC(C)n1c(SCC(=O)NCc2ccco2)nnc1C1CC1	-	-	-	-	-	-
Cc1ccc(/C=C/C(=O)N2CCCC(C(N)=O)C2)o1 (stereo not drawn)	-	-	-	-	-	-
COc1ccc(O)c(/C=N/NC(=S)Nc2cccc(S(=O)(=O)N(C)C)c2)c1	-	-	-	-	-	11
Cc1ccccc1C(=O)N1CCC(C(=O)OCc2nc(N)nc(Nc3ccccc3)n2)CC1	.	.	.	-	.	.
CC1CCN(S(=O)(=O)c2cccc(S(=O)(=O)N3CCOCC3)c2)CC1	5.4	-	-	-	-	-
O=C(CNc1cc(S(=O)(=O)N2CCOCC2)ccc1NCC1CCCO1)Nc1ccc(F)c(F)c1 (stereo not drawn)	-	-	-	-	-	-
CCOC(=O)C(C(=O)OCC)c1cc(Br)c2noc3c2c1C(=O)c1ccccc1-3	-	87	-	-	-	-
CN(c1ccc(C(=O)NCCSCc2ccco2)cc1)S(C)(=O)=O	-	-	-	-	-	-
Cc1c(OCC(=O)OC(C)C)ccc2c3c(c(=O)oc12)CCC3	-	-	-	-	-	-
Cc1ccccc1N1CCN(c2ccc(NC(=O)C3CCCCC3C(=O)O)cc2)CC1 (stereo not drawn)	-	-	-	-	-	-
COc1cc(OC)cc(N2C(=O)CC(N3CCC(C(=O)N4CCCCC4)CC3)C2=O)c1 (stereo not drawn)	-	-	-	298	-	-
CCOC(=O)N1CCN(C(=O)COc2ccc(S(=O)(=O)NCC(C)C)cc2C)CC1	-	-	-	-	-	-
O=C1NC2(C=Cc3c(ccc4ccccc34)O2)Oc2ccccc21 (stereo not drawn)	-	-	-	-	-	-
CN1CCN(c2ccc(C(=O)c3ccccc3)cc2[N+](=O)[O-])CC1	-	-	-	-	-	8.3
SMILES	IMP-1 inhibitor	SUMO HTRF inh	FID counter	Mot1-301 SUMO	NALP1 inh	VIM-2 inhibitor
CCOc1ccc2nc(N3CCCC(C(=O)N4CCN(CC)CC4)C3)sc2c1 (stereo not drawn)	-	-	-	-	34	-
O=C(COc1ccc2c3c(c(=O)oc2c1)CCC3)N1CCCC1	-	-	-	-	-	9.8
COc1ccc2c(c1)-c1nc(/N=C/c3c(O)ccc4ccccc34)sc1CC2	-	57	-	.	-	-
CCOC(=O)c1cc(-c2ccc(F)cc2)n(CCC(=O)NC2CCN(Cc3ccccc3)CC2)c1C	-	-	-	-	-	-
O=C(O)c1ccccc1CSc1nc2ccccc2o1	-	-	-	320	-	-
O=C(/C=C/c1ccccc1)NCCC1=CCCCC1	-	-	-	-	51	-
CCc1nc(Nc2ccccc2OC)c2oc3ccccc3c2n1	-	-	-	-	-	-
Cc1ccc(S(=O)(=O)Nc2ccccc2C(=O)Nc2nc(-c3ccc(F)cc3)cs2)cc1	-	-	-	-	-	-
NCCNC(=O)c1c(O)c2cccc3c2n(c1=O)CCC3	-	-	-	-	35	12
O=C(Nn1cnc2ccccc2c1=O)c1ccc(Cl)c([N+](=O)[O-])c1	-	-	-	-	-	-
